Laboratory results as given in PubChem BioAssay AID652139 (Broad Institute, 2013).
Records with an inconclusive call do not appear. Activity calls are given as the source filed them. No rule for the calls is given here.

How the values were obtained:
Assay in all cases: cell viability loss in multiple lines – CellTiter-Glo ATP luminescence, multiple timepoints, mechanism study for HRAS target identification project, profiling panel (AID 652139)
Conditions in all cases: Cancer/normal cell panel viability
U-251 = system: U-251
Outline: (§1)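 Material: Human tumour lines plus mouse C2C12 and HUVEC | Input: 1,500 cells/well | Times: Overnight preculture, multiple exposures incl. 24, 48 h, all 37 °C | Technique: CellTiter-Glo luminescence measuring cellular ATP | Format: Separate assay plate for each exposure timepoint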

HT-29 = system: HT-29
Outline: as §1

LOX-IMVI = system: LOX-IMVI
Outline: as §1

HUVEC = system: HUVEC
Outline: as §1

C2C12 = system: C2C12
Outline: as §1

SR = system: SR
Outline: as §1

HeLA = system: HeLA
Outline: as §1

CCRF-CEM = system: CCRF-CEM
Outline: as §1

SNB-75 = system: SNB-75
Outline: as §1

SNB-19 = system: SNB-19
Outline: as §1

Structure (SMILES) | outcome (U-251) | outcome (HT-29) | outcome (LOX-IMVI) | outcome (HUVEC) | outcome (C2C12) | outcome (SR) | outcome (HeLA) | outcome (CCRF-CEM) | outcome (SNB-75) | outcome (SNB-19) | AC50 (U-251) | AC50 (HT-29) | AC50 (LOX-IMVI) [nM] | AC50 (C2C12) [nM] | AC50 (SR) [nM] | AC50 (HeLA) | AC50 (CCRF-CEM) [nM] | AC50 (SNB-75) [nM] | AC50 (SNB-19) [nM] | AC50 (HUVEC) [nM]
Cc1onc(C(=O)N2CCN(C(c3ccncc3)c3ccncc3)CC2)c1[N+](=O)[O-] | inactive | inactive | inactive | inactive | inactive | inactive | inactive | inactive | inactive | inactive |  |  |  |  |  |  |  |  |  | 
COC(=O)c1ccc([C@@H]2c3[nH]c4ccccc4c3C[C@@H](C(=O)OC)N2C(=O)CCl)cc1 |  |  |  |  |  |  |  |  |  |  | 1060 nM | 177 nM | 31 | 101 | 32.9 | 573 nM | 82.8 | 355 |  | 
C#CCCCC(=O)NCCOCCOCCOc1ccc(N(C(=O)CCl)C(C(=O)NCCc2ccccc2)c2cccs2)cc1Cl (centres undefined) |  |  |  |  |  |  |  |  |  |  | 6810 nM | 2860 nM | 421 | 5420 | 885 | 4490 nM | 1340 | 3560 | 4450 | 
CCC(=O)N(c1ccc(OC)c(Cl)c1)C(C(=O)NCCc1ccccc1)c1cccs1 (centres undefined) | inactive |  | inactive |  |  |  |  |  |  | inactive |  | > 70000 nM (inactive) |  |  |  | > 70000 nM (inactive) |  |  |  | 
Cc1onc(C(=O)N2CCN(C(c3ccc(Cl)cc3)c3ccc(Cl)cc3)CC2)c1[N+](=O)[O-] |  |  |  | inactive |  |  |  |  |  |  | > 70000 nM (inactive) | 963 nM | 103 |  | 142 |  | 207 | 687 |  | 
CC(C)(C)OC(=O)NCCOCCOCCOc1ccc(N(C(=O)CCl)C(C(=O)NCCc2ccccc2)c2cccs2)cc1Cl (centres undefined) |  |  |  |  |  |  |  |  |  |  | 1350 nM | 457 nM | 83.4 | 442 | 95.1 | 650 nM | 140 | 686 | 1720 | 13700
COc1ccc(N(C(=O)CCl)C(C(=O)NCCc2ccccc2)c2cccs2)cc1Cl (centres undefined) |  |  |  |  |  |  |  |  |  |  | 896 nM | 162 nM | 40.5 | 842 | 61.8 | 547 nM | 119 | 286 | 1170 | 8940
